Measurements as given in ChEMBL document CHEMBL5705905, “Pharmacological targeting of kinases MST1 and MST2 augments tissue repair and regeneration” (Sci Transl Med, 2016).
Activity calls are given as the source filed them. The calls are words filed in the database; no cut-off is given here.

Legend:
[1] = target: Phosphatidylinositol 4,5-bisphosphate 3-kinase catalytic subunit beta isoform (Homo sapiens) (UniProt P42338); test: Inhibition of PIK3CB (unknown origin) assessed as remaining activity at 1 uM by Kinome scan method relative to control
[2] = target: Serine/threonine-protein kinase 17B (Homo sapiens) (UniProt O94768); test: Inhibition of DRAK2 (unknown origin) assessed as remaining activity at 1 uM by Kinome scan method relative to control
Sequence of Serine/threonine-protein kinase 17B (Homo sapiens) (O94768 whole entry): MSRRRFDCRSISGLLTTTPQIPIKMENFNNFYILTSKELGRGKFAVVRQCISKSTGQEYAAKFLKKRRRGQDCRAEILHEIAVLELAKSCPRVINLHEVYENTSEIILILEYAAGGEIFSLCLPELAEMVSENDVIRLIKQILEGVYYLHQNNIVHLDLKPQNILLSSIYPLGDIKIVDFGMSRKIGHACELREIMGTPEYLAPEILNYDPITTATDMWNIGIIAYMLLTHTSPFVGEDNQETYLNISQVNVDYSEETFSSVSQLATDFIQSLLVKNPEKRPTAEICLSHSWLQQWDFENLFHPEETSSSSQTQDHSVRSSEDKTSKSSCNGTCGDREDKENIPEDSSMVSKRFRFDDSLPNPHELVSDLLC

[3] = target: Cyclin-dependent kinase 18 (Homo sapiens) (UniProt Q07002); test: Inhibition of PCTK3 (unknown origin) assessed as remaining activity at 1 uM by Kinome scan method relative to control
[4] = target: Serine/threonine-protein kinase SIK2 (Homo sapiens) (UniProt Q9H0K1); test: Inhibition of SIK2 (unknown origin) assessed as remaining activity at 1 uM by Kinome scan method relative to control
Sequence of Serine/threonine-protein kinase SIK2 (Homo sapiens) (Q9H0K1 whole entry, looked up): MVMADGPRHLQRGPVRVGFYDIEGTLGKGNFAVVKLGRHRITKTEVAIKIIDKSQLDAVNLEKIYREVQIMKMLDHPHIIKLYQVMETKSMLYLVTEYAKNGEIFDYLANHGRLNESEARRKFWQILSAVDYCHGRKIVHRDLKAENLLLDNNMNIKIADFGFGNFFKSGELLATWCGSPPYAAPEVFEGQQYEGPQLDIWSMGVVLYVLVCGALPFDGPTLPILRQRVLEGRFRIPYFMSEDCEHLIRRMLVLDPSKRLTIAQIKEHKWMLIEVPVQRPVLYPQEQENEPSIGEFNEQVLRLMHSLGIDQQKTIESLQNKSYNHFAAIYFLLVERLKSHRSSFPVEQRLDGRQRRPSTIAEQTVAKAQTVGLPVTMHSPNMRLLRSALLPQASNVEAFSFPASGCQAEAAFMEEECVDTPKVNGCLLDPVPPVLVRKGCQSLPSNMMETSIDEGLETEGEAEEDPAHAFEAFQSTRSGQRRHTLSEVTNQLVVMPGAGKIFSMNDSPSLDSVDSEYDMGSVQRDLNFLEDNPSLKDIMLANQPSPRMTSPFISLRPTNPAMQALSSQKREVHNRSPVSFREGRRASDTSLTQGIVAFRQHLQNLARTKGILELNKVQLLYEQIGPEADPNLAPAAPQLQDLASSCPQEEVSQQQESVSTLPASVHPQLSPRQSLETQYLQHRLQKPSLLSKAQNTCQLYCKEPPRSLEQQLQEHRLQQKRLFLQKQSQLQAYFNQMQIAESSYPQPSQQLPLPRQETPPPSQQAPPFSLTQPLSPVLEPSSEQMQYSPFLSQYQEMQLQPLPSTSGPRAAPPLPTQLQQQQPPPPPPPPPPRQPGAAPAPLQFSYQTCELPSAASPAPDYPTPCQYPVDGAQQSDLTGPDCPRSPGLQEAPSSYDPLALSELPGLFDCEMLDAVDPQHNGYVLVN

[5] = target: Serine/threonine-protein kinase ULK1 (Homo sapiens) (UniProt O75385); test: Inhibition of ULK1 (unknown origin) assessed as remaining activity at 1 uM by Kinome scan method relative to control
[6] = Acute toxicity in wild-type mouse assessed as bromodeoxyuridine positive cells at 1 mg/kg,ip administrated daily for 2 months and after 2 weeks drug withdrawal by H and E staining based immunohistochemical analysis; format: organism-based; conditions: in vivo, 1460 h
Procedure, shortened: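 Wild-type mice dosed 1 mg/kg i.p. daily for 2 months (vehicle 0.1% citric acid aqueous solution with 20% Kolliphor HS 15), or dosed and then withdrawn 2 weeks. Liver sections given H&E and IHC for CK19 and BrdU; positive cells counted, n = 3; means ± SD, Student's t test.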

[7] = target: Serine/threonine-protein kinase STK11 (Homo sapiens) (UniProt Q15831); test: Inhibition of LKB1 (unknown origin) assessed as remaining activity at 1 uM by Kinome scan method relative to control
[8] = target: SRSF protein kinase 2 (Homo sapiens) (UniProt P78362); test: Inhibition of SRPK2 (unknown origin) assessed as remaining activity at 1 uM by Kinome scan method relative to control
Sequence of SRSF protein kinase 2 (Homo sapiens) (P78362 whole entry, looked up): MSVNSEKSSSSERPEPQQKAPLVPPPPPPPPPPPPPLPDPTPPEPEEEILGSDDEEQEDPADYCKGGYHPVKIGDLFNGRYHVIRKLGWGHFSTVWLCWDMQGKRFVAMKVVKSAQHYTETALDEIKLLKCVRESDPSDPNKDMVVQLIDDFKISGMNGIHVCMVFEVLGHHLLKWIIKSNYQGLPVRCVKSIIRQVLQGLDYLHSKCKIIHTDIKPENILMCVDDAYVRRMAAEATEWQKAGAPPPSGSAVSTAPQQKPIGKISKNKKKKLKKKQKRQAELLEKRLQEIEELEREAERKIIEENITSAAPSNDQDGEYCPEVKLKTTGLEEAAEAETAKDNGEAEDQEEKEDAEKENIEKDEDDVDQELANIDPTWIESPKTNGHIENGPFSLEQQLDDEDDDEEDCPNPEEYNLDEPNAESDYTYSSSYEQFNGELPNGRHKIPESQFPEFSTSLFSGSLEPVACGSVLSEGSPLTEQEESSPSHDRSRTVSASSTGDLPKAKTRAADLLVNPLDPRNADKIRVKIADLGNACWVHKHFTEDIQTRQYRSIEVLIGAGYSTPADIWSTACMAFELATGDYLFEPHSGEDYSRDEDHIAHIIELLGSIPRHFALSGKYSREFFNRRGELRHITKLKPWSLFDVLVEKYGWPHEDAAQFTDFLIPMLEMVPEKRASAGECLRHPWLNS

[9] = test system: Mast/stem cell growth factor receptor Kit (Homo sapiens), P10721 [D816H]; test: Inhibition of KIT D816H mutant (unknown origin) assessed as remaining activity at 1 uM by Kinome scan method relative to control
[10] = target: Dual specificity mitogen-activated protein kinase kinase 4 (Homo sapiens) (UniProt P45985); test: Inhibition of MEK4 (unknown origin) assessed as remaining activity at 1 uM by Kinome scan method relative to control
Mus musculus [11] = test: Protection against APAP induced liver injury in mouse assessed as continual expansion of centrilobular necrotic lesions at 1 mg/kg, ip administered at 1.5 hrs by H&E staining; format: functional, organism-based
[12] = target: Casein kinase I isoform alpha (Homo sapiens) (UniProt P48729); test: Inhibition of CSNK1A1 (unknown origin) assessed as remaining activity at 1 uM by Kinome scan method relative to control
Procedure, shortened: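 Active-site-dependent competition-binding profiling (KINOMEscan) at 1 μM against a 468-kinase panel; compound supplied from a 10 mM DMSO stock. Read-out is ctrl% = (test signal − positive control signal)/(negative control signal − positive control signal) × 100. DMSO is the negative control (100%) and a control compound the positive control (0%). Lower ctrl% means tighter binding.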

[13] = target: Serine/threonine-protein kinase SBK1 (Homo sapiens) (UniProt Q52WX2); test: Inhibition of SBK1 (unknown origin) assessed as remaining activity at 1 uM by Kinome scan method relative to control
[14] = target: Dual specificity tyrosine-phosphorylation-regulated kinase 1B (Homo sapiens) (UniProt Q9Y463); test: Inhibition of DYRK1B (unknown origin) assessed as remaining activity at 1 uM by Kinome scan method relative to control
[15] = target: SNF-related serine/threonine-protein kinase (Homo sapiens) (UniProt Q9NRH2); test: Inhibition of SNRK (unknown origin) assessed as remaining activity at 1 uM by Kinome scan method relative to control
[16] = target: Serine/threonine-protein kinase 10 (Homo sapiens) (UniProt O94804); test: Inhibition of LOK (unknown origin) assessed as remaining activity at 1 uM by Kinome scan method relative to control
[17] = target: Glycogen synthase kinase-3 beta (Homo sapiens) (UniProt P49841); test: Inhibition of GSK3beta (unknown origin) assessed as remaining activity at 1 uM by Kinome scan method relative to control
Sequence of Glycogen synthase kinase-3 beta (Homo sapiens) (P49841 whole entry, looked up): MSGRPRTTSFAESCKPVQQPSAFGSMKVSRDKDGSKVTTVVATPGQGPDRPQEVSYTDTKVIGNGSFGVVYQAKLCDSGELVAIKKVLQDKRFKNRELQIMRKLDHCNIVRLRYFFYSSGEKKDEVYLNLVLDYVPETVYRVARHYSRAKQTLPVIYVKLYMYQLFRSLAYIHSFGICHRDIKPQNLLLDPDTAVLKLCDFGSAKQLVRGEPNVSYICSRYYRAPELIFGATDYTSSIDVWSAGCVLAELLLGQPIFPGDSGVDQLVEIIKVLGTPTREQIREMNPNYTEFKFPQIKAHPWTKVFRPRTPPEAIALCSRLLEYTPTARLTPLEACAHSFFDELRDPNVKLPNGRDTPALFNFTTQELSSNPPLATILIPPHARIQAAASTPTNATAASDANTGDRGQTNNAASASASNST

[18] = target: Ephrin type-A receptor 3 (Homo sapiens) (UniProt P29320); test: Inhibition of EPHA3 (unknown origin) assessed as remaining activity at 1 uM by Kinome scan method relative to control
[19] = target: Glycogen synthase kinase-3 alpha (Homo sapiens) (UniProt P49840); test: Inhibition of GSK3alpha (unknown origin) assessed as remaining activity at 1 uM by Kinome scan method relative to control
[20] = target: Non-receptor tyrosine-protein kinase TYK2 (Homo sapiens, UniProt P29597); test: Inhibition of TYK2 JH1domain-catalytic (unknown origin) in presence of ATP by enzymatic assay
[21] = target: Receptor tyrosine-protein kinase erbB-4 (Homo sapiens) (UniProt Q15303); test: Inhibition of ERBB4 (unknown origin) assessed as remaining activity at 1 uM by Kinome scan method relative to control
[22] = test system: Leucine-rich repeat serine/threonine-protein kinase 2 (Homo sapiens), Q5S007 [G2019S]; test: Inhibition of LRRK2 G2019S mutant (unknown origin) assessed as remaining activity at 1 uM by Kinome scan method relative to control
Sequence of Leucine-rich repeat serine/threonine-protein kinase 2 (Homo sapiens), Q5S007 [G2019S] (Q5S007 whole entry G2019S): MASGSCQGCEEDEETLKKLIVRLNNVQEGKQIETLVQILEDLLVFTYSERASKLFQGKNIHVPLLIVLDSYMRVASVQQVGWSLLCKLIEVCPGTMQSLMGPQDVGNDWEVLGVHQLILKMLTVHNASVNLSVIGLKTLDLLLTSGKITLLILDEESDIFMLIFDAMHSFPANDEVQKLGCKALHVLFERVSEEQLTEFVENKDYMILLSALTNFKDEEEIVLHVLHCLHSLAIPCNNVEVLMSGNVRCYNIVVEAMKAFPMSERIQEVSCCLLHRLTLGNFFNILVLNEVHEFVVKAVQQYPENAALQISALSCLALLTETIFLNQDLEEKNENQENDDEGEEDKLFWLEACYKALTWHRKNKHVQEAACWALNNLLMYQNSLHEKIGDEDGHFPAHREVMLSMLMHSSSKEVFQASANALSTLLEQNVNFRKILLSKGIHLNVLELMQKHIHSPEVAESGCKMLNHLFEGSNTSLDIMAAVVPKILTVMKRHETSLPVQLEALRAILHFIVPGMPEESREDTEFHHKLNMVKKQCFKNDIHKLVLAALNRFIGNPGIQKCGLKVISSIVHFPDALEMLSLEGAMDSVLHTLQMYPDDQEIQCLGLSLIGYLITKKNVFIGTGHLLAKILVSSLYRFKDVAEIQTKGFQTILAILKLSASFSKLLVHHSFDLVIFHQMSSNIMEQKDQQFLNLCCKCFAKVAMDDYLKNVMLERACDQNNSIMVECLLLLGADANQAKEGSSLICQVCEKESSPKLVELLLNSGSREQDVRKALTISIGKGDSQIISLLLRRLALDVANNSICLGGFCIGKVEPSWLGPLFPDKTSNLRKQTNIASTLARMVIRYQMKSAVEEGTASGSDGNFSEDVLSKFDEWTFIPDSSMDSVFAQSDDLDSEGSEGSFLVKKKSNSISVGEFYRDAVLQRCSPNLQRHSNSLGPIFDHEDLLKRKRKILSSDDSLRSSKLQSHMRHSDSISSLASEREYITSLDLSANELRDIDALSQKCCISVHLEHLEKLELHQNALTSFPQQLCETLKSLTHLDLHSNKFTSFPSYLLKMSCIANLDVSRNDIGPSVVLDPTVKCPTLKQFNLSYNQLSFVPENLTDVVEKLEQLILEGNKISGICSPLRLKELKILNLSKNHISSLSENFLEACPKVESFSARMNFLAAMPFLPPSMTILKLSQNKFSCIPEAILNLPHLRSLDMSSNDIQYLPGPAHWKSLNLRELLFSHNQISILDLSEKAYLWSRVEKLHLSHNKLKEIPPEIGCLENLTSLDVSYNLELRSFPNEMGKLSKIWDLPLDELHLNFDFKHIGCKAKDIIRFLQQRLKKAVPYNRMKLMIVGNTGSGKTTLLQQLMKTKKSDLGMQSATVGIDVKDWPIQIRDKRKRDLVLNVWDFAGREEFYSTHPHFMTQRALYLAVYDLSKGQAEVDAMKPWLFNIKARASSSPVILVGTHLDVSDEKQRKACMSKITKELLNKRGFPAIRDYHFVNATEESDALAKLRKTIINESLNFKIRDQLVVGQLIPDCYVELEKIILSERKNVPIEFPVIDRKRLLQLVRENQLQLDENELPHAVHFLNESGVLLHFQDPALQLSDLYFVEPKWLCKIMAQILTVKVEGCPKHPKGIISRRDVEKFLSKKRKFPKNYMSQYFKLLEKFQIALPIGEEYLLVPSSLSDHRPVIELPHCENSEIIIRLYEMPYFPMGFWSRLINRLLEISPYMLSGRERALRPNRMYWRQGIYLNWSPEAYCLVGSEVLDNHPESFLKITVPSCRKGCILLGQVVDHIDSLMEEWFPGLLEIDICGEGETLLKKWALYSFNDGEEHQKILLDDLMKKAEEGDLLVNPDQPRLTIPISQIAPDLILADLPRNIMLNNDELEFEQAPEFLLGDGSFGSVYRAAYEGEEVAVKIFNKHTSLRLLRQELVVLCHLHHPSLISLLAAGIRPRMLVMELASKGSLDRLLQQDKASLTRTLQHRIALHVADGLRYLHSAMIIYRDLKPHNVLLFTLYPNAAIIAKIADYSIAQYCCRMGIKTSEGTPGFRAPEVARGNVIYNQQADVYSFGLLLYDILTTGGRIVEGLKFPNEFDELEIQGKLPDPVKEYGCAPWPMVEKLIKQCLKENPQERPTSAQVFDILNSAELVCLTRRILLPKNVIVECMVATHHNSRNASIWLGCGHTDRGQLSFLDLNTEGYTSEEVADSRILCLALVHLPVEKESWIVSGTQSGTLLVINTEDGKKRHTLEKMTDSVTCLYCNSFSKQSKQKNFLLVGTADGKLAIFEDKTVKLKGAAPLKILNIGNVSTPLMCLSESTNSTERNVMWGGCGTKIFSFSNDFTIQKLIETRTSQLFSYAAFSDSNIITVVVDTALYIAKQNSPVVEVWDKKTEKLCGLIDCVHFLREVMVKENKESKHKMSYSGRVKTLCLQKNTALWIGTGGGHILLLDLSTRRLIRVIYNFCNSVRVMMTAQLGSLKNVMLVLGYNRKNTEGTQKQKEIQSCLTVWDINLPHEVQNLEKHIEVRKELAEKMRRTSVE

[23] = target: Receptor tyrosine-protein kinase erbB-2 (Homo sapiens) (UniProt P04626); test: Inhibition of ERBB2 (unknown origin) assessed as remaining activity at 1 uM by Kinome scan method relative to control
[24] = target: Ribosomal protein S6 kinase beta-1 (Homo sapiens) (UniProt P23443); test: Inhibition of S6K1 (unknown origin) assessed as remaining activity at 1 uM by Kinome scan method relative to control
[25] = target: Serine/threonine-protein kinase Sgk1 (Homo sapiens) (UniProt O00141); test: Inhibition of SGK (unknown origin) assessed as remaining activity at 1 uM by Kinome scan method relative to control
[26] = target: Phosphatidylinositol 4,5-bisphosphate 3-kinase catalytic subunit gamma isoform (Homo sapiens, UniProt P48736); test: Binding affinity to PIK3CG (unknown origin) assessed as dissociation constant
Mus musculus [27] = test: Protection against APAP induced liver injury in mouse assessed as decrease in ALT level at 1 mg/kg, ip administered at 1.5 hrs; format: functional, organism-based; conditions: Serum
RAW264.7 = test: Inhibition of MST1/2 (unknown origin) in mouse RAW264.7 cells assessed as H2O2 stimulated MOB1 phosphorylation level at 1 to 3 uM by immunoblot analysis; format: cell-based; conditions: dose 1-3 µM
[28] = target: Inhibitor of nuclear factor kappa-B kinase subunit epsilon (Homo sapiens) (UniProt Q14164); test: Inhibition of IKK-epsilon (unknown origin) assessed as remaining activity at 1 uM by Kinome scan method relative to control
[29] = target: Tyrosine-protein kinase ABL1 (Homo sapiens) (UniProt P00519); test: Inhibition of phosphorylated ABL1 (unknown origin) assessed as remaining activity at 1 uM by Kinome scan method relative to control

CN1C(=O)c2sccc2N(C)c2nc(Nc3ccc(S(N)(=O)=O)cc3)ncc21
Activity [1]: 72% | Activity [2]: 90% | Activity [3]: 100% | Activity [4]: 100% | Activity [5]: 21% | Activity [6]: Non-Toxic | Activity [7]: 96% | Activity [8]: 93% | Activity [9]: 85% | Activity [10]: 100% | Activity (Mus musculus [11]): Active | Activity [12]: 88% | Activity [13]: 42% | Activity [14]: 85% | Activity [15]: 100% | Activity [16]: 100% | Activity [17]: 100% | Activity [18]: 91% | Activity [19]: 100% | IC50 [20]: 1.9 nM | Activity [21]: 79% | Activity [22]: 28% | Activity [23]: 100% | Activity [24]: 100% | Activity [25]: 96% | Kd [26]: 4.8 nM | Activity (Mus musculus [27]): Active | inhibition (RAW264.7): Active | Activity [28]: 86% | Activity [29]: 13%
